Env fusion inh: inhibitors of HIV Env-mediated cell fusion; HeLa-JRFL Env/CEM21 cell fusion, luciferase; inhibition, % at 12.3 µM; hit rate 1.1% among 360,000;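 active = mean replicate inhibition score of at least 50 and every replicate individually at or above 50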;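 note: 0% = plate neutral controls and 100% = maraviroc near 300 nM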
PDI turbidity: blocks human protein disulfide isomerase activity; P07237; PDI insulin aggregation turbidity, A650, 90 min; inhibition, % at 10 µM; hit rate 0.052% among 350,000; AID 588391;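 active = mean inhibition across replicates of 30% or more, whatever share of single replicates reach that level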
Target sequence (P07237 whole entry, looked up): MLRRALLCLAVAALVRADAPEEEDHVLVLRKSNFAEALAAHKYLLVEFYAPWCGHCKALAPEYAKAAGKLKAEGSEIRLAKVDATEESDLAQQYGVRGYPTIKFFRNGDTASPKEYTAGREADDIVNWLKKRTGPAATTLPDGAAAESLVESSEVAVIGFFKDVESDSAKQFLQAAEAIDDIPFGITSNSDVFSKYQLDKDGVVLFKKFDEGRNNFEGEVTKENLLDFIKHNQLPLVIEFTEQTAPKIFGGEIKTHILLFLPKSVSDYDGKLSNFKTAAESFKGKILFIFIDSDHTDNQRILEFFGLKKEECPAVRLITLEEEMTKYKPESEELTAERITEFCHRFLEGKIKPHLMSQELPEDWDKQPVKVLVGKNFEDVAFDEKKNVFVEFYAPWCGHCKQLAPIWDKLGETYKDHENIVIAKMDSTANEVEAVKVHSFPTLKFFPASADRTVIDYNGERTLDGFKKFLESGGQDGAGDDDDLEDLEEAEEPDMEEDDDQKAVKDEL
GSIS activator: primary screen for activators of insulin secretion dependent on glucose, INS-1E cells, GLuc reporter luminescence; INS-1E GLuc reporter insulin secretion, 2-3 h; activation, % at 16.6 µM; hit rate 0.61% among 370,000; AID 743287;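 active = lowest replicate activation of at least 40%, so every replicate reaches that level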;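 note: 0% = median of neutral control wells and 100% = median of IBMX positive control wells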
FN deposit inh: fibronectin deposition inhibition; inhibition, % at 12.6 µM; AH1F fibroblasts, Alexa488-fibronectin deposition fluorescence, overnight; hit rate 0.086% among 350,000;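 active = mean inhibition across replicates of 30% or more, regardless of how many single replicates reach that level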;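 note: positive control wells lacked labelled fibronectin entirely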
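Measured by – fluorescence 485/525 nm · System – AH1F fibroblast monolayer, labelled fibronectin deposition · Amount – 10000 cells per well · Buffer or medium – serum-reduced DMEM (2% serum) · Doses – single dose, pinned · Also added – fluorescent fibronectin at 24 nM final · Schedule – 1 h cell attachment, overnight exposure to compound and label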
ERp5 block: ERp5 (human) disulfide isomerase inhibition | Q15084 | ERp5 insulin aggregation, absorbance 650 nm, 90 min | inhibition, % at 9.99 µM | hit rate 0.05% among 350,000 | AID 651711;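 active = mean replicate inhibition above about 25%, with every replicate also reaching it, limit read from the data, passing the limit was not always enough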
The depositor's hits bear a star; ? = inconclusive; . = no result given; + = active, no number; ! = repeats disagree; [ ] = another dose, or the depositor's remark. Hits are enriched below; roughly 1.4% of the tested compounds scored in any of these assays.

SMILES	Env fusion inh	PDI turbidity	GSIS activator	FN deposit inh	ERp5 block
O=S(=O)(NCCc1ccccc1)c1ccc(S(=O)(=O)N2CCCCC2)cc1	.	0	-4	.	4
CCOC(=O)c1c(CSc2ccc(C)cc2)n(C)c2cc(Br)c(O)c(CN(C)C)c12	87*	11	-34	3	5
O=C(C[C@H]1C=C[C@@H](NC(=O)NC2CCCCC2)[C@H](CO)O1)NCc1ccc(Cl)cc1	4[16.7 µM]	.	.	.	0
COc1cc(-c2cccc([C@H]3[C@@H]4C=CC[C@@H](C)[C@@H]4C(=O)N3Cc3ccccc3)c2)cc(OC)c1OC	47*	4	16	.	-8
c1ccc(-c2nc(NCC3CC3)nc3ccsc23)cc1	-15	1	78*	-6	4
O=c1c2ccccc2cnn1-c1nc2ccccc2[nH]1	63*	8	10	.	-4
COc1ccc(C2=NN(C(=O)CCCC(=O)O)C(c3cccs3)C2)cc1OC (stereo not given)	-2	10	104*	14	3
COc1ccc(S(=O)(=O)Nc2ccc3c(c2)CC(=O)N([C@@H](C)CO)C[C@@H](C)[C@@H](CN(C)C(=O)Nc2ccc(C(F)(F)F)cc2)O3)cc1	4[16.7 µM]	.	-23	.	10
C[C@@H]1CN([C@@H](C)CO)S(=O)(=O)c2ccc(C3=CCCC3)cc2O[C@H]1CN(C)Cc1ccccc1F	11[16.7 µM]	.	-7	.	5
COc1ccc(-c2cnc3c(c2)C(=O)N([C@@H](C)CO)C[C@H](C)[C@H](CN(C)C(=O)C2CCC2)O3)cc1	-11[16.7 µM]	.	10	.	8
CCCc1cn(CC[C@@H]2CC[C@@H](NC(=O)C3CCC3)[C@H](CO)O2)nn1	2[16.7 µM]	.	9	.	-6
O=C(NCC[C@H]1CC[C@@H](NC(=O)c2cnccn2)[C@H](CO)O1)Nc1ccc(F)cc1	4[16.7 µM]	.	19	-1	5
CNC[C@@H]1Oc2ccc(NS(C)(=O)=O)cc2CC(=O)N([C@H](C)CO)C[C@H]1C	65*[16.7 µM]	.	21	.	0
COc1cccc(S(=O)(=O)N(C)C[C@H]2Oc3cc(C4=CCCC4)ccc3S(=O)(=O)N([C@H](C)CO)C[C@H]2C)c1	95*[16.7 µM]	.	-1	-6	-2
c1cc2cc(CNc3nc(NCC4CC4)nc4ccsc34)ccc2o1	80*	-8	.	6	7
Cc1noc(C)c1NC(=O)N(C)C[C@H]1OCc2ccccc2-c2ccccc2C(=O)N([C@@H](C)CO)C[C@@H]1C	-9[16.7 µM]	.	2	-12	-3
COc1cccc(NC(=O)Nc2ccc3c(c2)C(=O)N(C)C[C@H](OC)[C@@H](C)CN(C)[C@H](C)CO3)c1	-5[16.7 µM]	.	4	4	-3
C[C@@H]1CN([C@H](C)CO)C(=O)c2cc(NC(=O)Nc3ccc4c(c3)OCO4)ccc2O[C@@H](C)CCCCO[C@@H]1CN(C)Cc1ccc(C(F)(F)F)cc1	?	.	-7	.	1
O=C(c1ccccc1)N(C(=O)c1ccccc1)N1CCCC1	.	2	45*	-12	-4
N#CC1=C(N)Oc2n[nH]c(-c3ccc(F)cc3)c2C1c1cccnc1 (stereo not given)	.	-16	56*	.	.
CC(C)NC(=O)N(C)C[C@@H]1OCCCC[C@H](C)Oc2ccc(NC(=O)c3ccccc3)cc2C(=O)N([C@@H](C)CO)C[C@@H]1C	-21[16.7 µM]	.	-4	.	-1
C[C@@H]1CCCCO[C@H](CN(C)C(=O)Nc2ccc(C(F)(F)F)cc2)[C@H](C)CN([C@@H](C)CO)C(=O)c2cc(NC(=O)c3ccccc3)ccc2O1	73*[16.7 µM]	.	-12	.	1
O=[N+]([O-])c1ccccc1NCCNc1ncc(C(F)(F)F)cc1Cl	.	2	-1	.	.
O=C1CC(Sc2nnc(-c3ccccc3)o2)C(=O)N1c1ccccc1 (stereo not given)	-48	4	86*	9	.
CS(=O)(=O)c1cnc(-c2ccccc2)nc1Oc1ccc(Cl)cc1	.	6	.	.	.
SMILES	Env fusion inh	PDI turbidity	GSIS activator	FN deposit inh	ERp5 block
C[C@H](CO)N1C[C@H](C)[C@@H](CN(C)CC2CCCC2)Oc2cc(C3=CCCCC3)ccc2S1(=O)=O	56*[16.7 µM]	.	-1	.	0
Cc1ccc(C(O)c2ncc(-c3ccccc3C)[nH]2)cc1F (stereo not given)	-3	4	-11	1	-8
CCOc1ccccc1OCC(=O)OCC(=O)c1c(N)n(CC(C)C)c(=O)n(C)c1=O	.	-5	-60	7	-2
O=c1c2ccccc2nc(-c2ccco2)n1/N=C/c1ccco1	.	-8	54*	.	.
O=C1C=CC(=O)N1CCNc1ncc(C(F)(F)F)cc1Cl	17	-1	147*	2	2
CCC(=O)N1CC2(C1)[C@@H](c1ccccc1)[C@H](CO)N2C(=O)c1cccnc1	.	.	13	.	-1
NC(=O)C1CCN(c2nc(-c3ccccc3)nc3c2oc2ccccc23)CC1	.	0	-8	.	.
O=C(N/N=C/c1ccccc1)c1ccco1	-18	-2	3	-1	2
Cc1cc(=O)[nH]c(SCc2cn3ccccc3n2)n1	-15	9	73*	6	-2
O=[N+]([O-])c1ccccc1C1Nc2cccc3cccc(c23)N1	-171	5	.	-7	.
O=C(CCCCn1c(=O)[nH]c2ccccc2c1=O)N1CCN(c2cccc(C(F)(F)F)c2)CC1	83*	4	.	-7	.
FC(F)(F)c1cc(-c2ccccc2)nc(NCc2cccnc2)n1	-70	-5	.	+	.
CCOC(=O)c1c(CSc2ccccc2)n(C)c2cc(Br)c(O)c(CN(C)C)c12	67*	9	-24	-8	5
Cc1noc(C)c1NC(=O)Nc1ccc2c(c1)C(=O)N([C@H](C)CO)C[C@@H](C)[C@H](CN(C)C)OCCCC[C@@H](C)O2	3[16.7 µM]	.	8	.	-2
Nc1nn(-c2ccccc2)nc1C(=O)OCc1ccccc1F	.	0	.	.	.
COc1ccc(CCNc2ccncn2)cc1OC	-40	-3	45*	1	.
CNc1nc(NCc2ccc(C)cc2C)c2sccc2n1	-1	6	-20	16	1
CCN1/C(=C/c2ccc3cc(C)ccc3[n+]2C)Sc2ccc3sccc3c21	61*	-2	-36	-3	8
COc1ccc2c3c(n(C)c2c1)[C@@H](CO)N(CC1CC1)CC31CCN(S(=O)(=O)c2cn(C)cn2)CC1	.	.	-7	.	2
CCCC(=O)N1CCc2cc(OC)c(OC)cc2C1COc1ccccc1OC (stereo not given)	12	8	4	9	0
COC(=O)c1cc(S(=O)(=O)N2CCOCC2)c(Cl)cc1N1CCOCC1	29	-3	.	.	.
COCCn1c(=S)[nH]c2cc(C(=O)N3CCN(Cc4ccc5c(c4)OCO5)CC3)ccc2c1=O	86*	2	.	0	.
Cc1nc(SCC(=O)N2CCOCC2)c2c(C)c(C)sc2n1	18	-6	9	2	-1
COc1ccc(OC)c(C(=O)c2ccc([N+](=O)[O-])cc2)c1	17	-8	58*	8	-3

Source: PubChem
